In ChEMBL document CHEMBL3351730, “New N-aryl-N'-(3-(substituted)phenyl)-N'-methylguanidines as leads to potential PET radioligands for imaging the open NMDA receptor” (Bioorg Med Chem Lett, 2015):
pKi: −log10 of the molar value.

Tests used:
[1] = molecular target: Glutamate NMDA receptor (Rattus norvegicus) (UniProt P35439+Q00959+Q00960+Q00961+Q62645+Q8VHN2+Q9R1M7); assay: Displacement of [3H]TCP from rat brain NMDA receptor at 1 uM
Outline: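 Rat brain membrane suspensions; competition for the PCP site of the NMDA receptor with [3H]TCP as radioligand. Test ligand at 1.0 μM, read-out as percent inhibition of [3H]TCP binding. Values are the mean of two experiments.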

Glutamate NMDA receptor = assay: Displacement of [3H]TCP from rat brain NMDA receptor
Outline: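 Rat brain membrane suspensions, PCP site of NMDA receptor; [3H]TCP as radioligand. Ligands first screened at 1.0 μM for inhibition of [3H]TCP binding. Ki determined, also with [3H]TCP, usually when inhibition at 1.0 μM reached 80% or more. Values are the mean from two experiments.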

SMILES | inhibition [1] | pKi (Glutamate NMDA receptor)
CN(C(=N)Nc1cccc2ccccc12)c1cc(Br)ccc1F | 13.8% | –
C#Cc1cccc(N(C)C(=N)Nc2cccc3ccccc23)c1 | 74.3% | –
CSc1cccc(N(C)C(=N)Nc2cccc3ccncc23)c1 | 73.8% | –
CN(C(=N)Nc1cccc2ccccc12)c1cccc(CO)c1 | 20% | –
CSc1cccc(N(C)C(=N)Nc2cccc3cccnc23)c1 | 72.2% | –
CN(C(=N)Nc1cccc2ccccc12)c1cccc(C#N)c1 | 62.9% | –
CSc1cccc(N(C)C(=N)Nc2cccc3ccccc23)c1 | 93.1% | 7.40
CSc1cccc(N(C)C(=N)Nc2cccc3c(Cl)nccc23)c1 | 91.7% | 6.27
CSc1cccc(N(C)C(=N)Nc2ccc3ccccc3c2)c1 | 3.4% | –
CN(C)c1cccc(N(C)C(=N)Nc2cccc3ccccc23)c1 | 94.6% | 7.44
COc1cc(F)cc(N(C)C(=N)Nc2cccc3ccccc23)c1 | 32.9% | –
CN(C(=N)Nc1cccc2ccccc12)c1cccc(Oc2ccccc2)c1 | 30% | –
CN(C(=N)Nc1cccc2ccccc12)c1cccc(Cc2ccccc2)c1 | 16.2% | –
C=CSc1cccc(N(C)C(=N)Nc2cccc3ccccc23)c1 | 88.4% | –
CSc1cccc(N(C)C(=N)Nc2nccc3ccccc23)c1 | 25.3% | –
CN(C(=N)Nc1cccc2ccccc12)c1cccc(O)c1 | 11.9% | –
CN(C(=N)Nc1cccc2ccccc12)c1ccc2ccccc2c1 | 55% | –
CSc1cccc(N(C)C(=N)Nc2cncc3ccccc23)c1 | 80.7% | < 6.00
CN(C(=N)Nc1cccc2ccccc12)c1cccc(SCCF)c1 | 76.7% | –
CN(C(=N)Nc1cccc2ccccc12)c1cccc(OCc2ccccc2)c1 | -2.5% | –
CN(C(=N)Nc1cccc2ccccc12)c1cccc(F)c1 | 36.9% | –
CSc1cccc(N(C)C(=N)Nc2ccc(Cl)c3ncccc23)c1 | 8.6% | –

SMILES | inhibition [1] | pKi (Glutamate NMDA receptor)
CN(C(=N)Nc1cccc2ccccc12)c1ccc(F)c(Br)c1 | 56.5% | –
CN(C(=N)Nc1cccc2ccccc12)c1cccc(Cl)c1F | 84% | –
CN(C(=N)Nc1cccc2ccccc12)c1cccc(OC(F)(F)F)c1 | 79.2% | –
CN(C(=N)Nc1cccc2ccccc12)c1cccc(C(F)(F)F)c1 | 107% | 7.74
CSc1cccc(N(C)C(=N)Nc2ccc(Br)cc2Br)c1 | 69.7% | –
CN(C(=N)Nc1cccc2ccccc12)c1c(F)ccc(Cl)c1F | 37.6% | –
CSc1cccc(N(C)C(=N)Nc2ccc(Br)c3ccncc23)c1 | 14.4% | –
CN(C(=N)Nc1cccc2ccccc12)c1cccc(I)c1 | 106% | 7.50
CN(C(=N)Nc1cccc2ccccc12)c1cccc(OC(F)F)c1 | 66.4% | –
CN(C(=N)Nc1cccc2ccccc12)c1ccc(F)c([N+](=O)[O-])c1 | 0.7% | –
CN(C(=N)Nc1cccc2ccccc12)c1ccc(F)c(C#N)c1 | 62.1% | –
CSc1cccc(N(C)C(=N)Nc2cccc3cnccc23)c1 | 91.2% | 6.96
CC(=O)c1cccc(N(C)C(=N)Nc2cccc3ccccc23)c1 | 82.3% | 6.82
CN(C(=N)Nc1cccc2ccccc12)c1cccc(Br)c1 | 104% | 7.27
CN(C(=N)Nc1cccc2ccccc12)c1cccc(SC(F)(F)F)c1 | 80% | 6.35
CN(C(=N)Nc1cccc2ccccc12)c1cccc(Cl)c1 | 69.2% | –
CN(C(=N)Nc1cccc2ccccc12)c1ccc(F)c(Cl)c1 | 65.8% | –
CSc1cccc(N(C)C(=N)Nc2cnccc2Br)c1 | 23.7% | –
C=Cc1cccc(N(C)C(=N)Nc2cccc3ccccc23)c1 | 73.9% | –
Cc1cc(N(C)C(=N)Nc2cccc3ccccc23)ccc1F | 46.5% | –
CN(C(=N)Nc1cccc2ccccc12)c1cc(F)cc(Cl)c1 | 86.8% | 7.11
